OX1R antag-1: blocks the human orexin 1 receptor; O43613; CHO/OX1R cells, Fluo-8 calcium fluorescence, orexin A; inhibition, % at 5 µM; actives 0.43% (n = 330,000); AID 434989;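 active = inhibition above its plate's threshold, mean inhibition of all tested compounds on the plate plus 3 SD, cut at about 37% in these data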
CHO parental Ca: counter-screen for OX1R antagonists: effect in parental CHO cells; actives 0.63% (n = 330,000); inhibition, % at 5.6 µM; parental CHO-K1, ATP-induced calcium, Fluo-8 fluorescence;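 active = inhibition above that plate's mean sample inhibition plus 3 SD, cut at about 26% in these data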
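Material: parental CHO cells / Compound: single nominal dose of 5.6 µM per compound / Signal: Fluo-8 fluorescence / Replicates: singlicate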
TAAR1 antagonist: human TAAR1 antagonism; CHO RD-HGA16 TAAR1, Fluo-8 calcium fluorescence, antagonist; inhibition, % at 3 µM; actives 1.5% (n = 360,000); AID 624466;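 active = inhibition above a per-plate cutoff, the mean inhibition of test compounds on that plate plus 3 SD, cut at about 49% in these data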
Target sequence (Q96RJ0 whole entry, looked up): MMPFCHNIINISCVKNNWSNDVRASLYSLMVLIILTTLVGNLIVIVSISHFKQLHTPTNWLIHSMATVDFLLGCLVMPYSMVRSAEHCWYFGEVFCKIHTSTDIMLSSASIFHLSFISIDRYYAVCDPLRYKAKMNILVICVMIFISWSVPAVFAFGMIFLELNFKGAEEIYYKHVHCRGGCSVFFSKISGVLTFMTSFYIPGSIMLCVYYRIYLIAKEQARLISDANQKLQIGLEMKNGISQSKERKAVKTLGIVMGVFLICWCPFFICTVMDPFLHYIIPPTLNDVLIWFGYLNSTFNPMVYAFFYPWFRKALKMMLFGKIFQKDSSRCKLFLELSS
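Material: RD-HGA16 CHO cells with stable hTAAR1 and Gα16; Dosing: single nominal final test compound concentration of 3 µM; Schedule: seeding 17-24 h prior, 75-min 37 °C, 30-min RT dye loading; Detection: kinetic Fluo-8 calcium fluorescence measurement; Measure: % inhibition from peak post-agonist over basal fluorescence ratio; Benchmarks: vehicle and agonist controls.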
OX1R antag-2: OX1R (human) antagonism; actives 1.8% (n = 330,000); OX1R-expressing cells, FRET antagonist read-out; inhibition, % at 6.6 µM; in the data active = inhibition mostly above about 38%, no sharp cut-off; inactive = mostly below about 40%
TAAR1 ag: agonists of human TAAR1; Q96RJ0; CHO RD-HGA16 TAAR1, Fluo-8 calcium fluorescence; vehicle wells 0%, saturating PEA agonist 100%; activation, % at 3 µM; actives 0.99% (n = 360,000); AID 624467;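 active = activation above the mean activation of all test compounds in the run plus 3 SD, cut at about 38% in these data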
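System: CHO-derived RD-HGA16 cells with stable Gα16 and human TAAR1. Times: 17-24 h plating, Fluo-8 75 min 37 °C, 30 min RT. Measured by: calcium-sensitive Fluo-8 signal, excitation 470-495, emission 515-575 nm. Read-out basis: % activation relative to PEA EC100 response. Control set: DMSO and PEA EC100. Repeats: no replicates (n 1).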
Numbers stand for hits; i = inactive; nt = no result shown. A selection: hits, their analogues and other compounds. The true share with any hit is near 3.9%.

SMILES	OX1R antag-1	CHO parental Ca	TAAR1 antagonist	OX1R antag-2	TAAR1 ag
COC(=O)c1cc2c(c3c4cc(F)ccc4n(S(=O)(=O)c4ccccc4)c13)C(=O)N(Cc1ccco1)C2	nt	nt	i	nt	i
O=C(COC(=O)c1c2c(nc3ccccc13)CCCCC2)c1ccc(Cl)s1	i	i	i	i	i
CCN(CC)C(=O)[C@H]1C[C@H](CC(=O)NC(C)(C)C)C(=O)N2CCc3c([nH]c4cc(CCC(=O)N(C)C)ccc34)[C@]12C	i	i	i	i	i
c1csc(CNc2nc(NCC3CCCCC3)c3sccc3n2)c1	nt	nt	61	nt	43
COc1cc2ccccc2cc1C(=O)OCc1nc2ccsc2c(=O)[nH]1	i	i	i	35	i
CCCOc1ccccc1/C=C(\C#N)C(=O)Nc1cccnc1	i	i	i	i	i
OCCCCNCc1ccc(OCc2ccc(Cl)cc2Cl)cc1	i	i	i	i	38
CC(C)(C)c1ccc(NC(=O)COc2ccc(-n3ccnc3)cc2)cc1	62	44	57	i	i
O=C(CCN1C(=O)/C(=C\c2cccs2)SC1=S)Nc1ccccn1	i	i	i	i	44
O=C(Nc1ccccc1)c1ccc(F)c(S(=O)(=O)N2CCOCC2)c1	i	i	i	i	i
CC[n+]1c(/C=C/N(C)c2ccccc2)n(-c2ccccc2)c2ccc(-c3nc4ccccc4s3)cc21	79	69	nt	42	nt
Cc1[nH]nc(-c2cccnc2)c1N=NN(C)C	nt	nt	i	nt	i
COc1ccc(CN2CCOCCOCCN(Cc3ccc(OC)cc3)CCOCCOCC2)cc1	i	i	i	i	i
COc1cccc(N(C(=O)CCl)C(C(=O)NCCc2ccccc2)c2cccs2)c1 (stereo not given)	i	i	i	i	i
COC(=O)c1c(NC(=O)C2c3ccccc3Oc3ccccc32)sc(C)c1C	i	i	i	i	i
O=C(N/N=C/c1ccc([N+](=O)[O-])o1)c1ccc(NS(=O)(=O)c2cccs2)cc1	i	i	i	45	i
Brc1cccc(-c2nc3c4ccccc4ccn3c2Cc2ccsc2)c1	nt	nt	i	nt	i
Cc1ccc(O)c(-c2cc(-c3ccccc3[N+](=O)[O-])[nH]n2)c1	i	i	56.9	i	i
CNC(=O)c1ccsc1NC(=O)c1ccc2c(c1)CCCC2	i	i	51	i	i
CCOC(=O)c1sc(NC(=O)CSc2nc3ccccc3s2)c(C(=O)OCC)c1C	i	i	nt	i	nt
O=C(CN1CCCCC1)Nc1nnc(-c2ccc([N+](=O)[O-])cc2)s1	i	i	i	58	i
CC1(C(=O)N/N=C/c2ccc([N+](=O)[O-])o2)CC1(Br)Br (stereo not given)	i	i	i	73	i
Cc1csc(NC(=O)c2ccc(C(=O)Nc3nc(C)cs3)cc2)n1	i	i	nt	i	nt
CCOC(=O)CCCCCCCCC(=O)Nc1ccc(-n2[nH]c(=O)cc2C)cc1	nt	nt	i	nt	44
CN(c1ccc(NC(=O)Cc2cn(C)c3ccccc23)cc1)c1ccccn1	nt	nt	i	nt	i
SMILES	OX1R antag-1	CHO parental Ca	TAAR1 antagonist	OX1R antag-2	TAAR1 ag
COCCCn1c(=NC(=O)c2ccccc2)c(C#N)cc2c(=O)n3cccc(C)c3nc21	i	i	i	55.2	i
CCCn1c(=O)[nH]c(=O)c2c1nc(-c1cc([N+](=O)[O-])ccc1Cl)n2CCOC	i	i	i	41	i
CCOC(=O)c1c(C)[nH]c(C)c1C(=O)COC(=O)c1cc2ccccc2cc1O	i	i	i	71.9	i
Cc1ccc(C(=O)N/N=C\c2ccc([N+](=O)[O-])o2)cn1	i	i	i	70	i
Cc1ccc(C(=O)O)cc1N1C(=O)c2cccc3c([N+](=O)[O-])ccc(c23)C1=O	i	i	i	i	i
CCCCC(C(=O)NC(C)c1ccccc1)C(=O)NC(C)c1ccccc1 (stereo not given)	i	i	i	57	i
COc1ccc(C(C(=O)NC(C)(C)C)n2c(=O)c(-c3ccccc3)nc3ccccc32)cc1 (stereo not given)	nt	nt	i	nt	i
COCCNC(=O)C1CC(c2ccc([N+](=O)[O-])cc2)=NO1 (stereo not given)	i	i	i	69	i
CCOC(=O)C1CCCN(c2ncnc3c2oc2ccccc23)C1 (stereo not given)	55	40	i	89	i
C/C(=N\N=c1/sc2ccccc2n1C)c1ccc(N2CCOCC2)cc1	i	i	i	i	i
COCc1cc(N2CCNC[C@@H]2C)ccc1N1CCN(Cc2ccccc2)[C@H](C)C1	nt	nt	i	nt	i
CC(C)CN(C(=O)CN(C)C(=O)Cc1c(F)cccc1Cl)c1c(N)n(CC(C)C)c(=O)[nH]c1=O	nt	nt	i	nt	i
O=C(Nc1ccc(-c2csc(Nc3ccccc3)n2)cc1)c1cccc(C(F)(F)F)c1	i	i	52	i	i
O=C(NCc1ccccc1Br)c1cccc2c1C(=O)c1ccc(N3CCOCC3)cc1S2(=O)=O	i	i	nt	i	nt
CN1OC[C@@H]2CN(Cc3cc(Cl)cc(Cl)c3)[C@H](c3cccc(-c4ccc(C#N)cc4)c3)C[C@@H]21	nt	nt	i	nt	i
Cc1cccc(NC(=O)C2(c3cccs3)CCOCC2)n1	i	i	i	i	i
Cn1nc(OC(=O)Nc2ccc(Cl)cc2)cc1C(F)(F)F	i	38	nt	i	nt
COc1cc(Nc2ccc(S(N)(=O)=O)cc2)c([N+](=O)[O-])nc1[N+](=O)[O-]	i	i	i	48	i
CCC(=O)Nc1ccc(C(=O)Cn2ncc(Cl)c(Cl)c2=O)cc1	i	i	i	i	i
COc1cc(/C=C/c2ccc3cccc(O)c3n2)c(Br)cc1O	i	45	i	i	i
O=C(c1ccco1)N1N=C(c2ccccc2O)CC1c1cccs1 (stereo not given)	nt	nt	i	nt	i
CCN(c1ccccc1)S(=O)(=O)c1ccc(Cl)c(NC(=O)CNCc2ccccc2OC)c1	i	i	55.5	i	i
CN(C)S(=O)(=O)c1ccc(NC(=O)COc2cccc3c2OC(C)(C)C3)cc1	nt	nt	i	nt	i
COc1ccc(C(=O)Nc2cc(C(=O)c3ccccc3)c(C)oc2=O)cc1	i	i	i	i	i
COCc1c(C(=O)OCc2nc3ccsc3c(=O)[nH]2)oc2ccccc12	i	i	i	28	i
CCOC(=O)c1c(C)[nH]c(C(=O)COC(=O)CN2C(=O)C3CCCCC3C2=O)c1C (stereo not given)	i	i	i	i	i
COc1ccc(N2CCN(C(=O)C3CCCN(S(=O)(=O)c4cccc5cccnc45)C3)CC2)cc1 (stereo not given)	i	i	i	i	i
O=C(/C=C(\Nc1cccc(OC(F)F)c1)c1ccccc1)c1ccccc1	nt	nt	i	nt	i

Source: PubChem
